“And” between values parts separate entries of the source, which are not always exact repeats. Identical values can stand only once. “Also recorded” adds a separate entry of the source. Values belong to the compound of their own block, whether it stands above or below them. Where no end group is shown, it is not given here.
What was measured:
EGFR [1] = settings: ref [16],[17]; cited from earlier work
[2] = system: wild type EGFR kinase domain; test: Transmission electron microscopy with wild type EGFR kinase domain; settings: TEM
Outline: (§1)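 Test peptide at varied concentrations, without or with 2 μM wild-type or I682Q His-tagged EGFR kinase domain (residues 672-998), in 10 mM Tris pH 7.5, 20 mM NaCl, 0.02% v/v polysorbate 20. Samples were incubated about 10 min at room temperature, then adsorbed onto Formvar carbon-coated copper grids. Grids were negatively stained with three applications of 1% w/v uranyl acetate and imaged by transmission electron microscopy.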

V924R EGFR kinase domain = test: Enzyme-coupled kinase assay, V924R mutant alone; format: biochemical; settings: 2 μM kinase domain; titration of Peptide C; 500 μM ATP; pH 7.5; room temperature
Outline: (§2)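 Spectrophotometric enzyme-coupled kinase assay using N-terminally His6-tagged EGFR kinase domain (residues 672-998); mutants were made by site-directed mutagenesis and sequence-confirmed. Total kinase domain was 2 μM, with 1 μM of each mutant when paired. The test peptide substrate was titrated with 500 μM ATP in 10 mM MgCl2, 20 mM Tris pH 7.5 at room temperature. Specific rates came from at least triplicates; for pairs, Hill coefficients came from variable-slope log(agonist)-response fits.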

[3] = Transmission electron microscopy of Peptide C alone; format: physicochemical; settings: 20, 40 and 80 μM, TEM
Outline: as §1

[4] = target: I682Q/D813N and V924R EGFR kinase domains (Homo sapiens, UniProt P00533, V948R); test: Enzyme-coupled kinase assay, pair I682Q/D813N and V924R; format: biochemical; settings: I682Q/D813N with V924R, 1 μM each; minimum of three replicates
Outline: as §2

I682Q EGFR kinase domain [5] = test: Transmission electron microscopy with I682Q EGFR kinase domain; settings: different concentrations of Peptide C; 2 μM I682Q EGFR kinase domain; TEM
Outline: as §1

EGFR kinase domain [6] = target: T1, EGFR kinase domain (Homo sapiens, UniProt P00533); test: Immunoblot analysis of EGFR kinase domain autophosphorylation; format: biochemical; settings: 0-60 μM Peptide C; 800 nM EGFR kinase domain; 500 μM ATP; pH 7.5; 1 minute; room temperature; minimum of three replicates
I682Q EGFR kinase domain [7] = test: Enzyme-coupled kinase assay, I682Q mutant alone; format: biochemical; settings: 2 μM kinase domain; titration of Peptide C; 500 μM ATP; pH 7.5; room temperature
Outline: as §2

[8] = target: EGFR kinase domain (residues 672-998) (Homo sapiens, UniProt P00533); test: Enzyme-coupled kinase assay, wild type EGFR kinase domain; format: biochemical
[9] = Dynamic light scattering of Peptide C; format: physicochemical; settings: DLS, 25° C
Outline: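 Test peptide at 1 mM, prepared in water, in 20 mM NaCl, or in assay buffer (15 mM Tris pH 7.5, 0.02% v/v polysorbate 20, 20 mM NaCl). DLS was run at 25° C with a 60 mW laser at 15% power and a 90° detection angle. Buffer components were filtered beforehand; the peptide itself was not filtered.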

EGFR [10] = settings: reported value, cited from earlier work
[11] = target: I682Q and V924R EGFR kinase domains (Homo sapiens, UniProt P00533, V948R); test: Enzyme-coupled kinase assay, pair I682Q and V924R; format: biochemical; settings: 1 μM each
Outline: as §2

EGFR kinase domain [12] = target: T1, EGFR kinase domain; test: Radiometric kinase assay of Tail Peptide A phosphorylation; format: biochemical
Outline: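 Buffer was 15 mM Tris pH 7.5, 0.02% v/v polysorbate 20, 10 mM MgCl2. A non-phosphorylatable test peptide (substrate Tyr→Ala) was added at varied concentrations. After 10 min at room temperature, reactions were quenched with 0.5% v/v phosphoric acid, spotted on phosphocellulose filters, washed, and scintillation-counted (four replicate filters).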

[13] = Peptide C (2 μM EGFR) vs Tyrsub (8 μM EGFR)

Compound: CCCCCCCCCCCCC/C=C/[C@@H](O)[C@@H](N)CO [sphingosine]
aggregation and activation of EGFR (EGFR [1]): can aggregate and activate EGFR in an apparently cooperative manner

Compound: RAHEEIYHFFFAKKK [Peptide C]
small, dispersed EGFR aggregates ([2]; 20 μM Peptide C, 2 μM EGFR kinase domain): also observed | small, dispersed EGFR aggregates ([2]; 80 μM Peptide C, 2 μM EGFR kinase domain): not observed | fibrils and globular aggregates with EGFR kinase domain ([2]; 20 and 80 μM Peptide C, 2 μM EGFR kinase domain, about 10 minutes): forms fibrils in the presence of EGFR; also recorded: Fibrils similar to those formed by Peptide C alone as well as globular aggregates localized near the fibrils are observed | fibril edges with EGFR kinase domain ([2]; Peptide C with 2 μM EGFR kinase domain): the fibril edges are less defined; also recorded: appear less crisp | activating properties with V924R alone (V924R EGFR kinase domain): entirely abrogated | fibril length ([3]; 10 mM Tris, pH 7.5, 20 mM NaCl, 0.02% polysorbate 20): several hundreds | dependence of fibril morphology on concentration [3]: appears to be independent of Peptide C concentration | globular aggregates [3]: Globular aggregates closely associated with the fibrils are also observed | Hill coefficient (nH) [4]: ~ 2.5 | appearance with I682Q EGFR kinase domain compared with wild type (I682Q EGFR kinase domain [5]): appear indistinguishable from wild type | Tyr-845 phosphorylation (EGFR kinase domain [6]): increases in a dose-dependent manner | Tyr-974 phosphorylation (EGFR kinase domain [6]): same dose-dependent increase in phosphorylation | Tyr-992 phosphorylation (EGFR kinase domain [6]): same dose-dependent increase in phosphorylation | activating properties with I682Q alone (I682Q EGFR kinase domain [7]): entirely abrogated | kcat, fold higher than for Tail Peptide A ([8]; Peptide C (2 μM EGFR) vs Tail Peptide A (8 μM EGFR)): roughly eight | catalytic efficiency (kcat/KM), fold higher than for Tyrsub [8, 13]: ~760 fold | kcat, fold higher than for Tyrsub [8, 13]: roughly eight | Hill coefficient (nH) ([8]; wild type kinase domain, 2 μM, 500 μM ATP, pH 7.5, room temperature, Hill equation fit, minimum of three replicates): ~ 2.8 and ~3 | aggregation ([9]; 1 mM in 20 mM sodium chloride): aggregation to an intermediate degree between the aqueous solution and the buffered samples | aggregation ([9]; 1 mM in water): limited aggregation | hydrodynamic radius ([9]; 1 mM in water, polydisperse distribution): 1-10 nm | Km (EGFR [10]; ref [5],[9]): 128 µM | catalytic efficiency, kcat/KM, fold higher than for Tail Peptide A (EGFR [10]; ref [9]): ~ 26 fold | catalysis relative to wild type kinase domain ([11]; I682Q and V924R combined, 500 μM ATP, pH 7.5, room temperature): about 60% | Hill coefficient (nH) ([11]; I682Q with V924R, minimum of three replicates): ~ 3.0

Compound: poly-lysine
aggregation and activation of EGFR (EGFR [1]): can aggregate and activate EGFR in an apparently cooperative manner

EC50 (EGFR kinase domain [12]): 45 µM
Compound: RAHEEIAHFFFAKKK [Peptide C variant]

Compound: protamine
aggregation and activation of EGFR (EGFR [1]): can aggregate and activate EGFR in an apparently cooperative manner

Compound: poly-arginine
aggregation and activation of EGFR (EGFR [1]): can aggregate and activate EGFR in an apparently cooperative manner
